Measurements as given in ChEMBL document CHEMBL1125497, “Synthesis and anticonvulsant activity of enaminones” (J Med Chem, 1992).

Columns and labels:
[1] = Antiepileptic activity in male CF1 mice 30 min after administration measured in subcutaneous pentylenetetrazole (scMet) test at a dose of 300 mg/kg (no. of animals treated /protected); activity value is 1/1; assay type: functional, Mus musculus
[2] = Antiepileptic activity in male CF1 mice 4 hr after administration measured in subcutaneous pentylenetetrazole (scMet) test at a dose of 300 mg/kg; activity value is 0/1; assay type: functional, Mus musculus
[3] = Antiepileptic activity in male CF1 mice 4 hr after administration measured in maximum electroshock seizure(MES) test at a dose of 300 mg/kg (no. of animals treated /protected); activity value is 1/1; assay type: functional, Mus musculus
[4] = Antiepileptic activity in male CF1 mice 30 min after administration measured in maximum electroshock seizure(MES) test at a dose of 300 mg/kg (no. of animals treated /protected); activity value is 1/1; assay type: functional, Mus musculus
[5] = Antiepileptic activity in male CF1 mice 30 min after administration measured in neurological toxicity (Tox) test at a dose of 300 mg/kg (no. of animals treated /protected); activity value is 0/4; assay type: functional, Mus musculus
[6] = Dose at which anticonvulsant activity was observed in mice; assay type: functional, Mus musculus
[7] = Antiepileptic activity in male CF1 mice 4 hr after administration measured in neurological toxicity (Tox) test at a dose of 300 mg/kg (no. of animals treated /protected); activity value is 0/2; assay type: functional, Mus musculus
[8] = Antiepileptic activity in male CF1 mice 30 min after administration measured in neurological toxicity (Tox) test at a dose of 300 mg/kg (no. of animals treated /protected); activity value is 2/4; assay type: functional, Mus musculus
[9] = Antiepileptic activity in male CF1 mice 4 hr after administration measured in maximum electroshock seizure(MES) test at a dose of 30 mg/kg (no. of animals treated /protected); activity value is 0/1; assay type: functional, Mus musculus
[10] = Antiepileptic activity in male CF1 mice 30 min after administration measured in maximum electroshock seizure(MES) test at a dose of 30 mg/kg (no. of animals treated /protected); activity value is 0/1; assay type: functional, Mus musculus
[11] = Antiepileptic activity in male CF1 mice 4 hr after administration measured in maximum electroshock seizure(MES) test at a dose of 300 mg/kg (no. of animals treated /protected); activity value is 0/1; assay type: functional, Mus musculus
[12] = Antiepileptic activity in male CF1 mice 4 hr after administration measured in subcutaneous pentylenetetrazole (scMet) test at a dose of 300 mg/kg (no. of animals treated /protected); activity value is 0/1; assay type: functional, Mus musculus
[13] = Antiepileptic activity in male CF1 mice 30 min after administration measured in subcutaneous pentylenetetrazole (scMet) test at a dose of 300 mg/kg (no. of animals treated /protected); activity value is 0/1; assay type: functional, Mus musculus
[14] = Antiepileptic activity in male CF1 mice 30 min after administration measured in subcutaneous pentylenetetrazole (scMet) test at a dose of 30 mg/kg (no. of animals treated /protected); activity value is 1/1; assay type: functional, Mus musculus
[15] = Antiepileptic activity in male CF1 mice 30 min after administration measured in neurological toxicity (Tox) test at a dose of 30 mg/kg (no. of animals treated /protected); activity value is 0/4; assay type: functional, Mus musculus
[16] = Antiepileptic activity in male CF1 mice 4 hr after administration measured in neurological toxicity (Tox) test at a dose of 30 mg/kg (no. of animals treated /protected); activity value is 0/2; assay type: functional, Mus musculus
[17] = Antiepileptic activity in male CF1 mice 4 hr after administration measured in subcutaneous pentylenetetrazole (scMet) test at a dose of 30 mg/kg; activity value is 0/1; assay type: functional, Mus musculus
Rattus norvegicus [18] = assay: Average seizure score for the rat cornea 0.5 hr after intraperitoneal administration of 100 mg/Kg of compound; assay type: functional
Summary of the method: (§1)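 Sprague-Dawley rats (85–95 g initial) were kindled with 4 s, 8 mA corneal stimulations (butacaine anesthesia) to 10 consecutive stage 5 seizures. After a vehicle shock and a 2-day shock-free period, test drug was given ip or po and a single shock applied at time of peak effect. Seizures were scored on a modified Racine 0–5 scale. ED50 is the dose reducing severity by 50% (Litchfield–Wilcoxon).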

[19] = Time of peak neurotoxic effect in CF1 MICE after ip administration.; assay type: ADME, organism-based; conditions: mouse, in vivo
Summary of the method: (§2)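 Male CF1 mice (ca. 24–34 g), compound ip in 0.5% methylcellulose suspension; neurological deficit assessed by rotorod test, time (h) of peak neurotoxic effect recorded for TD50 determination.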

[20] = Dose elevating electroshock induced seizure by 20% in CF1 mice after ip administration.; assay type: functional, Mus musculus
Summary of the method: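 In CF1 male mice (ca. 24–34 g), compound was given ip in 0.5% methylcellulose. The current giving hind limb extension in 50% of mice was found by the up-and-down method, with 15–25 mice per group and a vehicle control group run with each experimental group. At least three doses were tested. The dose raising threshold current by 20% was taken from a plot of dose against % threshold increase.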

[21] = Time of peak neurotoxic effect in CF1 mice; assay type: ADME; conditions: mouse, in vivo; summary of the method: as §2
[22] = Time of peak anticonvulsant effect in CF1 MICE after ip administration.; assay type: functional, Mus musculus
Summary of the method: (§3)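 Male CF1 mice (ca. 24–34 g), compound in 0.5% methylcellulose suspension given ip or po; time (h) at which MES protection (against tonic hind limb extension) peaked was recorded and used for ED50 determination.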

Rattus norvegicus [23] = assay: Dose reducing the seizure severity in rat cornea 1 hr after peroral administration.; assay type: ADME, organism-based; conditions: po; summary of the method: as §1
Rattus norvegicus [24] = assay: Intraperitoneal dose (150 mg/Kg) reducing rat corneal kindling 0.5 hr after administration.; assay type: functional; summary of the method: as §1
[25] = Dose protecting 50% of the mice from tonic hind limb extension at the time of […] after ip administration.; assay type: functional; conditions: Mus musculus, Hindlimb
Summary of the method: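 Phase II quantification in CF1 male mice (ca. 24–34 g), dosing ip or po in 0.5% methylcellulose suspension. ED50 is protection from tonic hind limb extension in MES. TD50 is rotorod neurotoxicity. Both were read at time of peak effect and derived by Litchfield–Wilcoxon with 95% confidence limits.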

[26] = Time of peak anticonvulsant effect in CF1 mice; assay type: functional, Mus musculus; summary of the method: as §3
Rattus norvegicus [27] = assay: Intraperitoneal dose (250 mg/Kg) reducing rat corneal kindling 0.5 hr after administration.; assay type: functional; summary of the method: as §1
Rattus norvegicus [28] = assay: Average seizure score for the rat cornea 0.5 hr after intraperitoneal administration of 200 mg/Kg of compound; assay type: functional; summary of the method: as §1
Rattus norvegicus [29] = assay: Average seizure score for the rat cornea 0.5 hr after intraperitoneal administration of 150 mg/Kg of compound; assay type: functional; summary of the method: as §1
Rattus norvegicus [30] = assay: Intraperitoneal dose (100 mg/Kg) reducing rat corneal kindling 0.5 hr after administration.; assay type: functional; summary of the method: as §1
Rattus norvegicus [31] = assay: Average seizure score for the rat cornea 0.5 hr after intraperitoneal administration of 0 mg/Kg of compound; assay type: functional
Summary of the method: (§4)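 Sprague-Dawley rats (85–95 g initial weight) kindled by corneal stimulation (4 s, 8 mA) twice daily for 5 to 6 days, then once daily until 10 consecutive stage 5 seizures. Butacaine sulfate 1% applied to the cornea as a topical anaesthetic. After a vehicle shock and a 2-day shock-free period, drug given ip, then a single shock at the time of peak effect. Scored on the modified Racine scale (0–5).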

Rattus norvegicus [32] = assay: Dose reducing the seizure severity in rat cornea 0.5 hr after peroral administration.; assay type: functional; conditions: po; summary of the method: as §1
Rattus norvegicus [33] = assay: Average seizure score for the rat cornea 0.5 hr after intraperitoneal administration of 250 mg/Kg of compound; assay type: functional; summary of the method: as §1
Rattus norvegicus [34] = assay: Intraperitoneal dose (0 mg/Kg) reducing rat corneal kindling 0.5 hr after administration.; assay type: functional; summary of the method: as §4
Rattus norvegicus [35] = assay: Intraperitoneal dose (200 mg/Kg) reducing rat corneal kindling 0.5 hr after administration.; assay type: functional; summary of the method: as §1

For `COC(=O)C1C(=O)C=C(NCc2ccc(Cl)cc2)CC1C` (stereo not drawn), the Activity [1] was 1, the Activity [2] was 0 and the Activity [3] was 1. For the same compound, the Activity [4] was 1, the Activity [5] was 0 and the Dose [6] was >100 mg/kg. For the same compound, the Activity [7] was 0.
`COC(=O)C1C(=O)C=C(Nc2ccc(C)cc2)CC1C` (stereo not drawn) gave an Activity [8] of 2, an Activity [9] of 0 and an Activity [10] of 0. It also gave an Activity [11] of 0, an Activity [12] of 0 and an Activity [4] of 1. For the same compound, the Activity [13] was 0, the Activity [14] was 1 and the Activity [15] was 0. For the same compound, the Dose [6] was “<=100 mg kg-1”, the Activity [16] was 0 and the Activity [17] was 0. For the same compound, the Activity [7] was 0.
In the case of `CCCC(CCC)C(=O)O` [VALPROIC ACID], the Average seizure score (Rattus norvegicus [18]) was 2.6, the TPE [19] was 0.5 and the Dose [20] was 132 mg/kg. The TPE [21] was 0.25, the TPE [22] was 0.5 and the ED50 (Rattus norvegicus [23]) was 117 mg/kg. The Reduction (Rattus norvegicus [24]) was 76%, the ED50 [25] was 248 mg/kg and the TPE [26] was 0.25. For the same compound, the Reduction (Rattus norvegicus [27]) was 90%, the Average seizure score (Rattus norvegicus [28]) was 0.1 and the Average seizure score (Rattus norvegicus [29]) was 1.2. For the same compound, the Reduction (Rattus norvegicus [30]) was 49%, the Average seizure score (Rattus norvegicus [31]) was 5 and the ED50 (Rattus norvegicus [32]) was 96 mg/kg. The Average seizure score (Rattus norvegicus [33]) was 0.5, the Reduction (Rattus norvegicus [34]) was 0% and the Reduction (Rattus norvegicus [35]) was 98%.
